B1: Osa-1-4 twister ribozyme (parent)
chain: CCGCCUAACACUGCCAAUGCCGGUCCCAAGCCCGGAUAAAAGUGGAGGGGGCGG

Variants of: B1
Assay: self-cleavage, relative activity (ratio to wild type); higher = more cleavage; co-transcriptional
Method in brief: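 The 48 positions downstream of the cleavage site in a DNA template for a 54-nucleotide Oryza sativa twister ribozyme carried 97 % wild-type base and 1 % of each other base. After in vitro transcription (2 h, 37 °C) with co-transcriptional self-cleavage, the RNA was reverse-transcribed with a template-switching oligonucleotide, PCR-amplified and deep-sequenced. Relative activity is the fraction cleaved, judged by reads with or without upstream sequence and normalised to wild type.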

Variant | self-cleavage
CCGCCUAACACUGCCAAUGCCGGUCCCAAGCCCGGUUAAAAGUGGAGGCGGCGG | 0.07
CCGCCUAACACUGCCAAUGCCGGUCCCAAGCCCGGUUAAAAGUGGAGGUGGCGG | 0.17
CCGCCUAACACUGCCAAUGCCGGUCCCAAGCCCGGUUAAAAGUGGAGGGAGCGG | 0.87
CCGCCUAACACUGCCAAUGCCGGUCCCAAGCCCGGUUAAAAGUGGAGGGCGCGG | 1.06
CCGCCUAACACUGCCAAUGCCGGUCCCAAGCCCGGUUAAAAGUGGAGGGUGCGG | 1.03
CCGCCUAACACUGCCAAUGCCGGUCCCAAGCCCGGUUAAAAGUGGAGGGGACGG | 0.84
CCGCCUAACACUGCCAAUGCCGGUCCCAAGCCCGGUUAAAAGUGGAGGGGCCGG | 0.16
CCGCCUAACACUGCCAAUGCCGGUCCCAAGCCCGGUUAAAAGUGGAGGGGUCGG | 0.52
CCGCCUAACACUGCCAAUGCCGGUCCCAAGCCCGGUUAAAAGUGGAGGGGGCAG | 0.94
CCGCCUAACACUGCCAAUGCCGGUCCCAAGCCCGGUUAAAAGUGGAGGGGGCCG | 0.11
CCGCCUAACACUGCCAAUGCCGGUCCCAAGCCCGGUUAAAAGUGGAGGGGGCUG | 0.46
CCGCCUAACACUGCCAAUGCCGGUCCCAAGCCCGGUUAAAAGUGGAGGGGGCGA | 1.01
CCGCCUAACACUGCCAAUGCCGGUCCCAAGCCCGGUUAAAAGUGGAGGGGGCGC | 0.96
CCGCCUAACACUGCCAAUGCCGGUCCCAAGCCCGGUUAAAAGUGGAGGGGGCGU | 1.02
CCGCCUAACACAGCCAAUGCCGGUCCCAAGCCCGGUUAAAAGUGGAGGGGGCGG | 0.99
CCGCCUAACACCGCCAAUGCCGGUCCCAAGCCCGGUUAAAAGUGGAGGGGGCGG | 0.58
CCGCCUAACACGGCCAAUGCCGGUCCCAAGCCCGGUUAAAAGUGGAGGGGGCGG | 0.64
CCGCCUAACACUGCCAAAGCCGGUCCCAAGCCCGGUUAAAAGUGGAGGGGGCGG | 0.97
CCGCCUAACACUGCCAACGCCGGUCCCAAGCCCGGUUAAAAGUGGAGGGGGCGG | 0.98
CCGCCUAACACUGCCAAGGCCGGUCCCAAGCCCGGUUAAAAGUGGAGGGGGCGG | 0.88
CCGCCUAACACUGCCAAUGCCGGACCCAAGCCCGGUUAAAAGUGGAGGGGGCGG | 0.27
CCGCCUAACACUGCCAAUGCCGGCCCCAAGCCCGGUUAAAAGUGGAGGGGGCGG | 0.45
CCGCCUAACACUGCCAAUGCCGGGCCCAAGCCCGGUUAAAAGUGGAGGGGGCGG | 0.03
CCGCCUAACACUGCCAAUGCCGGUCCCAAGCCCGGUAAAAAGUGGAGGGGGCGG | 1.01
CCGCCUAACACUGCCAAUGCCGGUCCCAAGCCCGGUCAAAAGUGGAGGGGGCGG | 1.07

Variant | self-cleavage
CCGCCUAACACUGCCAAUGCCGGUCCCAAGCCCGGUGAAAAGUGGAGGGGGCGG | 1.05
CCGCCUAACACUGCCAAUGCCGGUCCCAAGCCCGGUUAAAAGAGGAGGGGGCGG | 0.99
CCGCCUAACACUGCCAAUGCCGGUCCCAAGCCCGGUUAAAAGCGGAGGGGGCGG | 0.38
CCGCCUAACACUGCCAAUGCCGGUCCCAAGCCCGGUUAAAAGGGGAGGGGGCGG | 0.64
CCGCCUAACACUGCCAAUGCCGGUCCCAAGCCCGGAAAAAAGUGGAGGGGGCGG | 0.79
CCGCCUAACACUGCCAAUGCCGGUCCCAAGCCCGGAAAAAAGAGGAGGGGGCGG | 0.76
CCGCCUAACACUGCCAAUGCCGGUCCCAAGCCCGGAAAAAAGCGGAGGGGGCGG | 0.44
CCGCCUAACACUGCCAAUGCCGGUCCCAAGCCCGGAAAAAAGGGGAGGGGGCGG | 0.43
CCGCCUAACACUGCCAAUGCCGGUCCCAAGCCCGGACAAAAGUGGAGGGGGCGG | 1.04
CCGCCUAACACUGCCAAUGCCGGUCCCAAGCCCGGACAAAAGAGGAGGGGGCGG | 0.96
CCGCCUAACACUGCCAAUGCCGGUCCCAAGCCCGGACAAAAGCGGAGGGGGCGG | 0.38
CCGCCUAACACUGCCAAUGCCGGUCCCAAGCCCGGACAAAAGGGGAGGGGGCGG | 0.66
CCGCCUAACACUGCCAAUGCCGGUCCCAAGCCCGGAGAAAAGUGGAGGGGGCGG | 1.03
CCGCCUAACACUGCCAAUGCCGGUCCCAAGCCCGGAGAAAAGAGGAGGGGGCGG | 0.93
CCGCCUAACACUGCCAAUGCCGGUCCCAAGCCCGGAGAAAAGCGGAGGGGGCGG | 0.52
CCGCCUAACACUGCCAAUGCCGGUCCCAAGCCCGGAGAAAAGGGGAGGGGGCGG | 0.68
CCGCCUAACACUGCCAAUGCCGGUCCCAAGCCCGGAUCAAAGUGGAGGGGGCGG | 1.02
CCGCCUCACACUGCCAAUGCCGGUCCCAAGCCCGGAUCAAAGUGGAGGGGGCGG | 0.05
CCGCCUGACACUGCCAAUGCCGGUCCCAAGCCCGGAUCAAAGUGGAGGGGGCGG | 0.22
CCGCCUUACACUGCCAAUGCCGGUCCCAAGCCCGGAUCAAAGUGGAGGGGGCGG | 0.08
CCGCCUACCACUGCCAAUGCCGGUCCCAAGCCCGGAUCAAAGUGGAGGGGGCGG | 0.07
CCGCCUAGCACUGCCAAUGCCGGUCCCAAGCCCGGAUCAAAGUGGAGGGGGCGG | 0.53
CCGCCUAUCACUGCCAAUGCCGGUCCCAAGCCCGGAUCAAAGUGGAGGGGGCGG | 0.28
CCGCCUAACACUGCCAAUGCCGGUCCCAAGCCCGGAUCCAAGUGGAGGGGGCGG | 0.86

Source: the RNAGym collection of RNA variant scans (doi:10.1002/anie.201605470)
